According to ChEMBL document CHEMBL1129626, “Cyclic HIV protease inhibitors: synthesis, conformational analysis, P2/P2' structure-activity relationship, and molecular recognition of cyclic ureas” (J Med Chem, 1996):

Assays:
[1] = tested on: Human immunodeficiency virus 1; test: Inhibition of viral infection in HIV-1 (RF)-infected MT-2 cells with an oligonucleotide-based sandwich hybridization assay.; type: functional, MT2
How it was run: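 Uninfected MT-2 cells were preincubated for 30 min with serial dilutions of compound, then infected with HIV-1 RF and cultured for 3 days at 37 °C, 5% CO2. Lysates were assayed for viral RNA by microtiter oligonucleotide sandwich hybridization.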

[2] = molecular target: Human immunodeficiency virus type 1 protease (Human immunodeficiency virus 1, UniProt Q72874); test: Inhibitory activity against HIV-1 protease
How it was run: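 HIV-1 protease Ki from cleavage of a fluorescent peptide substrate, products resolved by HPLC. Inhibitor was tested at four concentrations spanning 0.1–10 000 nM, the range chosen per inhibitor.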

[3] = Bioavailability in rat; type: ADME, organism-based; conditions: in vivo
How it was run: (§1)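 Rats (n = 4/group) were given an oral dose of 10 mg/kg in a propylene glycol / poly(ethylene glycol) 400 / water formulation. Cmax is the observed peak plasma concentration after the oral dose. F% is AUC(po)/AUC, with AUC taken from time zero to infinity and normalized for dose.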

[4] = Bioavailability as maximal plasma concentration in rats; type: ADME, organism-based; conditions: rat; how it was run: as §1
[5] = Human immunodeficiency virus 1, MT2

| Compound | IC90 [1] [µM] | Ki [2] [µM] | IC90 [1, 5] [µM] | bioavailability [3] [%] | Cmax [4] [nM] |
| --- | --- | --- | --- | --- | --- |
| O=C1N(Cc2ccc(CO)cc2)[C@H](Cc2ccccc2)[C@H](O)[C@@H](O)[C@@H](Cc2ccccc2)N1Cc1ccc(CO)cc1 | 51 | 1.65 |  |  |  |
| CCCCN1C(=O)N(CCCC)[C@H](Cc2ccccc2)[C@H](O)[C@@H](O)[C@H]1Cc1ccccc1 |  | 0.0014 | 0.68 |  |  |
| CC(C)CCN1C(=O)N(CCC(C)C)[C@H](Cc2ccccc2)[C@H](O)[C@@H](O)[C@H]1Cc1ccccc1 |  | 0.012 | 3.2 |  |  |
| O=C1N(Cc2cccc(CO)c2)[C@H](Cc2ccccc2)[C@H](O)[C@@H](O)[C@@H](Cc2ccccc2)N1Cc1cccc(CO)c1 |  | 0.00014 | 0.038 | 18 | 830 |
| CC(C)=CCN1C(=O)N(CC=C(C)C)[C@H](Cc2ccccc2)[C@H](O)[C@@H](O)[C@H]1Cc1ccccc1 |  |  | 0.87 |  | < 400 |
| O=C1N(CC2CCCC2)[C@H](Cc2ccccc2)[C@H](O)[C@@H](O)[C@@H](Cc2ccccc2)N1CC1CCCC1 |  | 0.0043 | 1.7 |  | 200 |
| O=C1N(CC2CCC2)[C@H](Cc2ccccc2)[C@H](O)[C@@H](O)[C@@H](Cc2ccccc2)N1CC1CCC1 |  | 0.0013 | 1 |  |  |
| O=C1N(Cc2ccccc2)[C@H](Cc2ccccc2)[C@H](O)[C@@H](O)[C@@H](Cc2ccccc2)N1Cc1ccccc1 |  | 0.003 | 0.83 |  | 1300 |
| COc1ccccc1CN1C(=O)N(Cc2ccccc2OC)[C@H](Cc2ccccc2)[C@H](O)[C@@H](O)[C@H]1Cc1ccccc1 |  | 1.87 | 22.9 |  |  |
| O=C1N(Cc2cccc(Cl)c2)[C@H](Cc2ccccc2)[C@H](O)[C@@H](O)[C@@H](Cc2ccccc2)N1Cc1cccc(Cl)c1 |  | 0.00089 | 1.3 |  | 300 |
| C#CCN1C(=O)N(CC#C)[C@H](Cc2ccccc2)[C@H](O)[C@@H](O)[C@H]1Cc1ccccc1 |  | 0.022 | 42 |  |  |
| C=C(C)CN1C(=O)N(CC(=C)C)[C@H](Cc2ccccc2)[C@H](O)[C@@H](O)[C@H]1Cc1ccccc1 |  | 0.0073 | 7.6 |  |  |
| COc1cccc(CN2C(=O)N(Cc3cccc(OC)c3)[C@H](Cc3ccccc3)[C@H](O)[C@@H](O)[C@H]2Cc2ccccc2)c1 |  | 0.0016 | 1.3 |  |  |
| CCCN1C(=O)N(Cc2ccc3ccccc3c2)[C@H](Cc2ccccc2)[C@H](O)[C@@H](O)[C@H]1Cc1ccccc1 |  | 0.0011 | 3.3 |  |  |
| C=COCCN1C(=O)N(CCOC=C)[C@H](Cc2ccccc2)[C@H](O)[C@@H](O)[C@H]1Cc1ccccc1 |  | 0.06 | > 107 |  |  |
| C=CCN1C(=O)N(Cc2ccc3ccccc3c2)[C@H](Cc2ccccc2)[C@H](O)[C@@H](O)[C@H]1Cc1ccccc1 |  | 0.0014 | 0.99 |  |  |
| CCCCCCN1C(=O)N(CCCCCC)[C@H](Cc2ccccc2)[C@H](O)[C@@H](O)[C@H]1Cc1ccccc1 |  | 0.0046 | > 102 |  |  |
| O=C1N(Cc2cccnc2)[C@H](Cc2ccccc2)[C@H](O)[C@@H](O)[C@@H](Cc2ccccc2)N1Cc1ccc2ccccc2c1 |  | 0.0052 | 0.72 |  |  |
| COCCOCCN1C(=O)N(CCOCCOC)[C@H](Cc2ccccc2)[C@H](O)[C@@H](O)[C@H]1Cc1ccccc1 |  | 7.7 | > 94 |  |  |

| Compound | IC90 [1] [µM] | Ki [2] [µM] | IC90 [1, 5] [µM] | bioavailability [3] [%] | Cmax [4] [nM] |
| --- | --- | --- | --- | --- | --- |
| O=C1N(Cc2cccc(C(F)(F)F)c2)[C@H](Cc2ccccc2)[C@H](O)[C@@H](O)[C@@H](Cc2ccccc2)N1Cc1cccc(C(F)(F)F)c1 |  |  | 7.8 |  |  |
| CC(C)CCCN1C(=O)N(CCCC(C)C)[C@H](Cc2ccccc2)[C@H](O)[C@@H](O)[C@H]1Cc1ccccc1 |  | 0.007 | 8.1 |  |  |
| O=C1N(Cc2cccc(Br)c2)[C@H](Cc2ccccc2)[C@H](O)[C@@H](O)[C@@H](Cc2ccccc2)N1Cc1cccc(Br)c1 |  | 0.0014 | 1.2 |  |  |
| O=C1N(Cc2ccncc2)[C@H](Cc2ccccc2)[C@H](O)[C@@H](O)[C@@H](Cc2ccccc2)N1Cc1ccncc1 |  | 0.09 | 98 |  |  |
| O=C1N(Cc2ccncc2)[C@H](Cc2ccccc2)[C@H](O)[C@@H](O)[C@@H](Cc2ccccc2)N1Cc1ccc2ccccc2c1 |  | 0.0069 | 2.7 |  |  |
| O=C1N(Cc2ccc(F)cc2)[C@H](Cc2ccccc2)[C@H](O)[C@@H](O)[C@@H](Cc2ccccc2)N1Cc1ccc2ccccc2c1 |  | 0.0036 | 1.1 |  |  |
| O=C1N(Cc2ccccn2)[C@H](Cc2ccccc2)[C@H](O)[C@@H](O)[C@@H](Cc2ccccc2)N1Cc1ccccn1 |  | 0.145 | 49 |  |  |
| O=C1N(Cc2cccnc2)[C@H](Cc2ccccc2)[C@H](O)[C@@H](O)[C@@H](Cc2ccccc2)N1Cc1cccnc1 |  | 0.0097 | 8.8 |  |  |
| CC(C)CCCCN1C(=O)N(CCCCC(C)C)[C@H](Cc2ccccc2)[C@H](O)[C@@H](O)[C@H]1Cc1ccccc1 |  | 0.03 | > 95 |  |  |
| O=C1N(Cc2ccc(C(F)(F)F)cc2)[C@H](Cc2ccccc2)[C@H](O)[C@@H](O)[C@@H](Cc2ccccc2)N1Cc1ccc(C(F)(F)F)cc1 |  |  | 7.2 |  |  |
| CCCN1C(=O)N(CCC)[C@H](Cc2ccccc2)[C@H](O)[C@@H](O)[C@H]1Cc1ccccc1 |  | 0.008 | 54 |  |  |
| O=C1N(CC2CCCCC2)[C@H](Cc2ccccc2)[C@H](O)[C@@H](O)[C@@H](Cc2ccccc2)N1CC1CCCCC1 |  | 0.037 | > 96 |  |  |
| CN1C(=O)N(C)[C@H](Cc2ccccc2)[C@H](O)[C@@H](O)[C@H]1Cc1ccccc1 |  | 5.7 | > 141 |  |  |
| CCN1C(=O)N(CC)[C@H](Cc2ccccc2)[C@H](O)[C@@H](O)[C@H]1Cc1ccccc1 |  | 0.1 | > 132 |  |  |
| O=C1N(CCN2CCOCC2)[C@H](Cc2ccccc2)[C@H](O)[C@@H](O)[C@@H](Cc2ccccc2)N1CCN1CCOCC1 |  |  | > 91 |  |  |
| O=C1N(Cc2cccc([N+](=O)[O-])c2)[C@H](Cc2ccccc2)[C@H](O)[C@@H](O)[C@@H](Cc2ccccc2)N1Cc1cccc([N+](=O)[O-])c1 |  | 0.0028 | 0.97 |  |  |
| O=C1N(Cc2cccc(F)c2)[C@H](Cc2ccccc2)[C@H](O)[C@@H](O)[C@@H](Cc2ccccc2)N1Cc1cccc(F)c1 |  | 0.003 | 0.71 |  |  |
| O=C1N(Cc2ccccc2Cl)[C@H](Cc2ccccc2)[C@H](O)[C@@H](O)[C@@H](Cc2ccccc2)N1Cc1ccccc1Cl |  | 0.24 | 11.3 |  |  |
| CC(C)CCCCCN1C(=O)N(CCCCCC(C)C)[C@H](Cc2ccccc2)[C@H](O)[C@@H](O)[C@H]1Cc1ccccc1 |  | 0.11 | > 18 |  |  |

| Compound | IC90 [1] [µM] | Ki [2] [µM] | IC90 [1, 5] [µM] | bioavailability [3] [%] | Cmax [4] [nM] |
| --- | --- | --- | --- | --- | --- |
| CCCCCN1C(=O)N(CCCCC)[C@H](Cc2ccccc2)[C@H](O)[C@@H](O)[C@H]1Cc1ccccc1 |  | 0.0016 | 1.5 |  |  |
| Cc1ccc(CN2C(=O)N(Cc3ccc(C)cc3)[C@H](Cc3ccccc3)[C@H](O)[C@@H](O)[C@H]2Cc2ccccc2)cc1 |  | 0.0057 | 4.3 |  |  |
| COCCN1C(=O)N(CCOC)[C@H](Cc2ccccc2)[C@H](O)[C@@H](O)[C@H]1Cc1ccccc1 |  | 0.8 | > 114 |  |  |
| CCCCCCCN1C(=O)N(CCCCCCC)[C@H](Cc2ccccc2)[C@H](O)[C@@H](O)[C@H]1Cc1ccccc1 |  | 0.26 | > 96 |  |  |
| CCC(C)CCN1C(=O)N(CCC(C)CC)[C@H](Cc2ccccc2)[C@H](O)[C@@H](O)[C@H]1Cc1ccccc1 (stereo partly specified) |  | 0.036 |  |  |  |
| Cc1cccc(CN2C(=O)N(Cc3cccc(C)c3)[C@H](Cc3ccccc3)[C@H](O)[C@@H](O)[C@H]2Cc2ccccc2)c1 |  | 0.007 | 2.4 |  |  |
| O=C1N(Cc2cccc(I)c2)[C@H](Cc2ccccc2)[C@H](O)[C@@H](O)[C@@H](Cc2ccccc2)N1Cc1cccc(I)c1 |  | 0.00042 | 3 |  |  |
| O=C1N(Cc2ccc(F)cc2)[C@H](Cc2ccccc2)[C@H](O)[C@@H](O)[C@@H](Cc2ccccc2)N1Cc1ccc(F)cc1 |  | 0.0014 | 0.6 |  | 1600 |
| CCCCN1C(=O)N(Cc2ccc3ccccc3c2)[C@H](Cc2ccccc2)[C@H](O)[C@@H](O)[C@H]1Cc1ccccc1 |  | 0.0006 | 0.75 |  |  |
| CC(C)CN1C(=O)N(CC(C)C)[C@H](Cc2ccccc2)[C@H](O)[C@@H](O)[C@H]1Cc1ccccc1 |  | 0.049 | > 100 |  |  |
| O=C1N(Cc2ccc3ccccc3c2)[C@H](Cc2ccccc2)[C@H](O)[C@@H](O)[C@@H](Cc2ccccc2)N1CC1CC1 |  | 0.0015 | 1.3 |  |  |
| O=C1N(Cc2ccccc2F)[C@H](Cc2ccccc2)[C@H](O)[C@@H](O)[C@@H](Cc2ccccc2)N1Cc1ccccc1F |  | 0.034 | 5.5 |  |  |
| O=C1N(Cc2ccc(CO)cc2)[C@H](Cc2ccccc2)[C@H](O)[C@@H](O)[C@@H](Cc2ccccc2)N1Cc1ccc2ccccc2c1 |  | 0.00093 | 0.21 |  |  |
| O=C1N(Cc2ccccc2)[C@H](Cc2ccccc2)[C@H](O)[C@@H](O)[C@@H](Cc2ccccc2)N1Cc1ccc2ccccc2c1 |  | 0.0023 | 7.5 |  |  |
| Nc1cccc(CN2C(=O)N(Cc3ccc4ccccc4c3)[C@H](Cc3ccccc3)[C@H](O)[C@@H](O)[C@H]2Cc2ccccc2)c1 |  | 0.001 | 0.084 |  |  |
| CCOCCN1C(=O)N(CCOCC)[C@H](Cc2ccccc2)[C@H](O)[C@@H](O)[C@H]1Cc1ccccc1 |  | 1.1 | > 106 |  |  |
| O=C1N(Cc2ccc(Br)cc2)[C@H](Cc2ccccc2)[C@H](O)[C@@H](O)[C@@H](Cc2ccccc2)N1Cc1ccc(Br)cc1 |  | 0.027 | 8.1 |  |  |
| O=C1N(Cc2ccc(Cl)cc2)[C@H](Cc2ccccc2)[C@H](O)[C@@H](O)[C@@H](Cc2ccccc2)N1Cc1ccc(Cl)cc1 |  | 0.0052 | 4.5 |  |  |
| COc1ccc(CN2C(=O)N(Cc3ccc(OC)cc3)[C@H](Cc3ccccc3)[C@H](O)[C@@H](O)[C@H]2Cc2ccccc2)cc1 |  | 0.157 | 7.6 |  |  |
